Converted amounts (≈) assume the structure as drawn. The source made the active and inactive calls. No cut-off for these calls is given here.
Key:
Candida albicans [1] = assay: Antifungal activity against Candida albicans ATCC 10231 assessed as growth inhibition at 1 mg/mL after 48 hrs by agar-cup diffusion method; type: functional; settings: ATCC 10231, 48 h, read-out: DIZ
In short: (§1)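 Agar-cup diffusion: 1 mL of 6 h broth culture seeded per 100 mL molten sterile agar at 45 °C and poured into plates. 8 mm cups cut, each filled with 0.1 mL of 1 mg/mL test solution. Incubated 37 °C for 24 h, 48 h for C. albicans. DMSO control per organism. Inhibition zone diameter in mm, mean of three measurements.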

Escherichia coli [2] = assay: Antibacterial activity against Escherichia coli ATCC 25922 assessed as growth inhibition at 1 mg/mL after 24 hrs by agar-cup diffusion method; type: functional; settings: ATCC 25922, 24 h, read-out: DIZ; in short: as §1
Bacillus spizizenii [3] = assay: Antibacterial activity against Bacillus subtilis ATCC 6633 assessed as growth inhibition at 1 mg/mL after 24 hrs by agar-cup diffusion method; type: functional; settings: ATCC 6633, 24 h, read-out: DIZ; in short: as §1
Aspergillus niger = assay: Antifungal activity against Aspergillus niger assessed as growth inhibition at 1 mg/mL after 24 hrs by agar-cup diffusion method; type: functional, organism-based; in short: as §1
Candida albicans [4] = assay: Fungicidal activity against Candida albicans ATCC 10231 after 18 hrs; type: functional; settings: ATCC 10231, 18 h
In short: (§2)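 Continuation of the broth-dilution MIC test. A loopful from each tube without visible growth spread on a quarter of a Mueller-Hinton agar plate and incubated 18 h. Lowest concentration giving no growth on subculture taken as the MBC.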

Candida albicans [5] = assay: Antifungal activity against Candida albicans ATCC 10231 assessed as growth inhibition after 48 hrs by two-fold serial dilution assay; type: functional; settings: ATCC 10231, 48 h
In short: (§3)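 Twofold serial broth dilution run on compounds giving inhibition zones of 13 mm or more. Organisms pre-grown in suitable broth at 37 °C, 24 h for bacteria and 48 h for fungi. Dilution series 200, 100, 50, 25, 12.5, 6.25. Each 5 mL tube inoculated with 0.1 mL and incubated 37 °C for 48 h. Tubes scored for presence or absence of growth.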

Pseudomonas aeruginosa [6] = assay: Bactericidal activity against Pseudomonas aeruginosa ATCC 27853 after 18 hrs; type: functional; settings: ATCC 27853, 18 h; in short: as §2
Pseudomonas aeruginosa [7] = assay: Antibacterial activity against Pseudomonas aeruginosa ATCC 27853 assessed as growth inhibition after 48 hrs by two-fold serial dilution assay; type: functional; settings: ATCC 27853, 48 h; in short: as §3
Escherichia coli [8] = assay: Bactericidal activity against Escherichia coli ATCC 25922 after 18 hrs; type: functional; settings: ATCC 25922, 18 h; in short: as §2
Escherichia coli [9] = assay: Antibacterial activity against Escherichia coli ATCC 25922 assessed as growth inhibition after 48 hrs by two-fold serial dilution assay; type: functional; settings: ATCC 25922, 48 h; in short: as §3
Bacillus spizizenii [10] = assay: Bactericidal activity against Bacillus subtilis ATCC 6633 after 18 hrs; type: functional; settings: ATCC 6633, 18 h; in short: as §2
Bacillus spizizenii [11] = assay: Antibacterial activity against Bacillus subtilis ATCC 6633 assessed as growth inhibition after 48 hrs by two-fold serial dilution assay; type: functional; settings: ATCC 6633, 48 h; in short: as §3
Staphylococcus aureus [12] = assay: Bactericidal activity against Staphylococcus aureus ATCC 6538 after 18 hrs; type: functional; settings: ATCC 6538, 18 h; in short: as §2
Staphylococcus aureus [13] = assay: Antibacterial activity against Staphylococcus aureus ATCC 6538 assessed as growth inhibition after 48 hrs by two-fold serial dilution assay; type: functional; settings: ATCC 6538, 48 h; in short: as §3
Staphylococcus aureus [14] = assay: Antibacterial activity against Staphylococcus aureus ATCC 6538 assessed as growth inhibition at 1 mg/mL after 24 hrs by agar-cup diffusion method; type: functional; settings: ATCC 6538, 24 h, read-out: DIZ; in short: as §1
Pseudomonas aeruginosa [15] = assay: Antibacterial activity against Pseudomonas aeruginosa ATCC 27853 assessed as growth inhibition at 1 mg/mL after 24 hrs by agar-cup diffusion method; type: functional; settings: ATCC 27853, 24 h, read-out: DIZ; in short: as §1

MIC (Candida albicans [5]) [µg/mL]	MIC (Pseudomonas aeruginosa [7]) [µg/mL]	MIC (Escherichia coli [9]) [µg/mL]	MIC (Bacillus spizizenii [11]) [µg/mL]	MIC (Staphylococcus aureus [13]) [µg/mL]	Structure (SMILES)	zone of inhibition at 1000 µg/mL (Candida albicans [1]) [mm]	zone of inhibition at 1000 µg/mL (Escherichia coli [2]) [mm]	zone of inhibition at 1000 µg/mL (Bacillus spizizenii [3]) [mm]	growth inhibition (GI) (Aspergillus niger)	MFC (Candida albicans [4]) [µg/mL]	MBC (Pseudomonas aeruginosa [6]) [µg/mL]	MBC (Escherichia coli [8]) [µg/mL]	MBC (Bacillus spizizenii [10]) [µg/mL]	MBC (Staphylococcus aureus [12]) [µg/mL]	zone of inhibition at 1000 µg/mL (Staphylococcus aureus [14]) [mm]	zone of inhibition at 1000 µg/mL (Pseudomonas aeruginosa [15]) [mm]
100 (≈ 311 µM)	50 (≈ 156 µM)	100 (≈ 311 µM)	50 (≈ 156 µM)	25 (≈ 77.8 µM)	Cc1ccc(NC(=S)Nc2nc(C)c(C(=O)NN)s2)cc1	> 13	> 13	> 13	inactive	100 (≈ 311 µM)	100 (≈ 311 µM)	100 (≈ 311 µM)	50 (≈ 156 µM)	25 (≈ 77.8 µM)	> 13	> 13
100 (≈ 319 µM)	–	–	100 (≈ 319 µM)	50 (≈ 160 µM)	CCOC(=O)c1sc(NC(=O)CN2CCOCC2)nc1C	> 13	> 13	> 13	inactive	100 (≈ 319 µM)	–	–	100 (≈ 319 µM)	50 (≈ 160 µM)	> 13	> 13

Reference: ChEMBL document CHEMBL3124924, “Bifunctional ethyl 2-amino-4-methylthiazole-5-carboxylate derivatives: synthesis and in vitro biological evaluation as antimicrobial and anticancer agents” (2014)
